Measured values from ChEMBL document CHEMBL1138590, “Discovery of novel dihydro-9,10-ethano-anthracene carboxamides as glucocorticoid receptor modulators” (Bioorg Med Chem Lett, 2009).

Key:
Androgen receptor = target: T1, Androgen receptor (Homo sapiens, UniProt P10275); experiment: Displacement of fluorescently labeled ligand from androgen receptor by fluorescence polarization assay
T1 sequence (P10275 whole entry): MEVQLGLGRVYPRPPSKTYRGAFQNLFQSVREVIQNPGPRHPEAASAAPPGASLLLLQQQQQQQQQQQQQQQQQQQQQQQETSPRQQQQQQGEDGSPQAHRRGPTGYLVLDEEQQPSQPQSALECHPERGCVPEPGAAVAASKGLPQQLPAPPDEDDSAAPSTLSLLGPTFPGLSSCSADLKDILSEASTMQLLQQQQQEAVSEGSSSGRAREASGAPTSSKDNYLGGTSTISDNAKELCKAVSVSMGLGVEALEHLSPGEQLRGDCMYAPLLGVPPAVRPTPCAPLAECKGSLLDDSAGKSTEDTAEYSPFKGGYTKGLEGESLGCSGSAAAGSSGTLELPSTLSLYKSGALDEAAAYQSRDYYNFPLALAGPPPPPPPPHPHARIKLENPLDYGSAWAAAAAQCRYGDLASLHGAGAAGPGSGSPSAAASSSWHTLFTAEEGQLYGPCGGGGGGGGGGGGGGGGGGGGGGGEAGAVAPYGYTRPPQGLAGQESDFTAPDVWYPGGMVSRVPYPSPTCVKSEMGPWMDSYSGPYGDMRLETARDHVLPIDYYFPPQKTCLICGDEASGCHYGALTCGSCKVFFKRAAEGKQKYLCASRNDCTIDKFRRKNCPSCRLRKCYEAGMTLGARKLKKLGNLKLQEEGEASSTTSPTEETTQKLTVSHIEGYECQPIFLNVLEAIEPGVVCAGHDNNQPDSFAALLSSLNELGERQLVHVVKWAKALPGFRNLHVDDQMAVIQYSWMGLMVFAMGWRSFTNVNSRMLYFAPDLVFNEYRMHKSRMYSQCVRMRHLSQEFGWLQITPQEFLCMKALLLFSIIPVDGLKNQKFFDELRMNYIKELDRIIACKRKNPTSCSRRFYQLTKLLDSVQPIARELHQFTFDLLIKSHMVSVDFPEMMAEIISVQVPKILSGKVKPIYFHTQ

Progesterone receptor = target: T2, Progesterone receptor (Homo sapiens, UniProt P06401); experiment: Displacement of […] from progesterone receptor by fluorescence polarization assay
T2 sequence (P06401 whole entry): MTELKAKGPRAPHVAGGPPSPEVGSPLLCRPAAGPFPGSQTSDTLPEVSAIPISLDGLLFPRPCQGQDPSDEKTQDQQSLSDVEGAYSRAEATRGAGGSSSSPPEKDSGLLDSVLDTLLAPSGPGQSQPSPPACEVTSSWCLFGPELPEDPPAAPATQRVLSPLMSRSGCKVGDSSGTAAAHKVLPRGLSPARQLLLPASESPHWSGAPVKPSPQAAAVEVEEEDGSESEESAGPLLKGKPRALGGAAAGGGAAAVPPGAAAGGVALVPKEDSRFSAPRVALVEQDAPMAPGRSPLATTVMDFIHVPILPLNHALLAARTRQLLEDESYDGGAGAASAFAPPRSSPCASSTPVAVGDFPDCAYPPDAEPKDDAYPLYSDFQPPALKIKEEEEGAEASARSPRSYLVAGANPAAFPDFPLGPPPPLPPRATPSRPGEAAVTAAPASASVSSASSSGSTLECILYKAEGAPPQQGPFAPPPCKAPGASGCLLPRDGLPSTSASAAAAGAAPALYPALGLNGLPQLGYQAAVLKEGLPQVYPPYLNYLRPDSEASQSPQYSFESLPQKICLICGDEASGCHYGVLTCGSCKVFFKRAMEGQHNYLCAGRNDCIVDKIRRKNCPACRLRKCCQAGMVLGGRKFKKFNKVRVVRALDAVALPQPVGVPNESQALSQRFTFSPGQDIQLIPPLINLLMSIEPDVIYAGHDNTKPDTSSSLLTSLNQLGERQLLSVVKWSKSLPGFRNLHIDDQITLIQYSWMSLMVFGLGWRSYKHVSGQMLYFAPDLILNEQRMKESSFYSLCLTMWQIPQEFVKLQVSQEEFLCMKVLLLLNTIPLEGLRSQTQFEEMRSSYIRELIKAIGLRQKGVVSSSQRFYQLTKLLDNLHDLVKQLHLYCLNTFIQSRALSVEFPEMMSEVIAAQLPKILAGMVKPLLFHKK
In short: (§1)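 Fluorescence polarization competition binding: the test compound competes with a fluorescently labelled ligand for binding to the full-length receptor or its ligand-binding domain. IC50 is fitted from the polarization signal with a four-parameter logistic equation. Ki is derived by Cheng–Prusoff, Ki = IC50/(1 + ligand concentration/Kd). Values are means of duplicate experiments.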

Glucocorticoid receptor [1] = target: T3, Glucocorticoid receptor (Homo sapiens, UniProt P04150); experiment: Displacement of FITC-dexamethasone from human recombinant glucocorticoid receptor alpha by fluorescence polarization assay
T3 sequence (P04150 whole entry): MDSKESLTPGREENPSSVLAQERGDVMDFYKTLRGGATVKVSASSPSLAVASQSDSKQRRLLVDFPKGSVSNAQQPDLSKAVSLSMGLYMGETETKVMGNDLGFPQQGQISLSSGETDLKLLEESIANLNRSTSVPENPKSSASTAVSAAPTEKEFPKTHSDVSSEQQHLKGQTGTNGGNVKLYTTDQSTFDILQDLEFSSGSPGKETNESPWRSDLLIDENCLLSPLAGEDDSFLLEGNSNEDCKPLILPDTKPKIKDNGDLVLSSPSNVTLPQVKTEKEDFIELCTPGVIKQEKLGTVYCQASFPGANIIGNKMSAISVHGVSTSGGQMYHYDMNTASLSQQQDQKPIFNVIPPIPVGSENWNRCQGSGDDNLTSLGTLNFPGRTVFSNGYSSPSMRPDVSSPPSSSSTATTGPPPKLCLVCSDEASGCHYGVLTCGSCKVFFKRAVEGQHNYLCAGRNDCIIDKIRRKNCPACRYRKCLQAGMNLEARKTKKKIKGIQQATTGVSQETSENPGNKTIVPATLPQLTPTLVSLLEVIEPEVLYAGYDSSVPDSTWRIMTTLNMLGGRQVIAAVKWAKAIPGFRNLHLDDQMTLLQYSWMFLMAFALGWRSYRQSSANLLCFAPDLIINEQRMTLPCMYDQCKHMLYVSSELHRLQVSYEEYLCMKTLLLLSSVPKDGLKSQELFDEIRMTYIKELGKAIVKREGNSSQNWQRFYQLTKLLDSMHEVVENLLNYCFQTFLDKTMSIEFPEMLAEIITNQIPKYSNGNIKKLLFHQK

Estrogen receptor = target: T4, Estrogen receptor (Homo sapiens, UniProt P03372); experiment: Displacement of […] from estrogen receptor alpha by fluorescence polarization assay
T4 sequence (P03372 whole entry): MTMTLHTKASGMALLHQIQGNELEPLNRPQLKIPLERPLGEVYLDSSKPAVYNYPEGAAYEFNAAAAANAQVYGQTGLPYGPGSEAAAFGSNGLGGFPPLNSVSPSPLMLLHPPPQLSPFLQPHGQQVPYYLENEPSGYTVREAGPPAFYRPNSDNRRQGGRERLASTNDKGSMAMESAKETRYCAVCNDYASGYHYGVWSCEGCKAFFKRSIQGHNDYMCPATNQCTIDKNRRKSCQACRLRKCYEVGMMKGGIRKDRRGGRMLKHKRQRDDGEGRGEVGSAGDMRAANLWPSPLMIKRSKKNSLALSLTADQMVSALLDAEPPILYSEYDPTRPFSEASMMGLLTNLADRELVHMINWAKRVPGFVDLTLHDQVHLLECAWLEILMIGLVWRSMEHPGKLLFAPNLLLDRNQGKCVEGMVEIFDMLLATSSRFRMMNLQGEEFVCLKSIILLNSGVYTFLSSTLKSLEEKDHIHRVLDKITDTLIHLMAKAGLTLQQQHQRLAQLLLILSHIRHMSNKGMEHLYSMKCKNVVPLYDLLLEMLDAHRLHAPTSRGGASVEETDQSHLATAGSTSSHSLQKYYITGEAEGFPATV
In short: as §1

Glucocorticoid receptor [2] = target: T3, Glucocorticoid receptor; experiment: Transrepression activity at GR in PMA-stimulated human A549 cells assessed as inhibition of AP1 response element-induced luciferase reporter gene activity; type: cell-based
[3] = target: T5, Mineralocorticoid receptor (Homo sapiens) (UniProt P08235); experiment: Antagonist activity at mineralocorticoid receptor in human A549 cells assessed as inhibition of 1.25 nM aldosterone-induced effect at 0.1 uM; type: functional, cell-based
T5 sequence (whole entry): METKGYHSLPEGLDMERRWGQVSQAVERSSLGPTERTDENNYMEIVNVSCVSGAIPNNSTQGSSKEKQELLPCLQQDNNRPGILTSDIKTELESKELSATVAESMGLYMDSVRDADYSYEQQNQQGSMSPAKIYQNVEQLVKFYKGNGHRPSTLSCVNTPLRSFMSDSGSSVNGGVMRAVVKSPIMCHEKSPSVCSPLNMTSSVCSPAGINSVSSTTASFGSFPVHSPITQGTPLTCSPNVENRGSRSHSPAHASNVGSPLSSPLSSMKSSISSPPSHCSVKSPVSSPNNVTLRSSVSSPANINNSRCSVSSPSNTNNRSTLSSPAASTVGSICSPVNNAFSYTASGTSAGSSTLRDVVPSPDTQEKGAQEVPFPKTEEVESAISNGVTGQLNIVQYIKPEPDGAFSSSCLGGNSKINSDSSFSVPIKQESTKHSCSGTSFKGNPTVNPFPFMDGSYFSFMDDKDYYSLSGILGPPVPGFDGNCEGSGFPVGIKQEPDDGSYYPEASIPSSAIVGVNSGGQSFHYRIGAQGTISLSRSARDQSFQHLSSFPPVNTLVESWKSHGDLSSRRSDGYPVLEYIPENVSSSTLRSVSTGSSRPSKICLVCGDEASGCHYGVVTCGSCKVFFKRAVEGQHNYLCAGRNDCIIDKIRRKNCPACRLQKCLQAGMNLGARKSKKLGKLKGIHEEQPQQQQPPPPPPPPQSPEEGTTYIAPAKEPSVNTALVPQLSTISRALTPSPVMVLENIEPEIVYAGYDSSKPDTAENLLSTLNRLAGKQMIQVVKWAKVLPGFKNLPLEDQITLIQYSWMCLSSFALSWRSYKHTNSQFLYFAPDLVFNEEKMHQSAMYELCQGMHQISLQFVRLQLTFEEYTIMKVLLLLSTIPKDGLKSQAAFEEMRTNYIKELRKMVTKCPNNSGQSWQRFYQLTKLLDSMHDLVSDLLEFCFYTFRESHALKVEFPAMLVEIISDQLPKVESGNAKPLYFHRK

[4] = Selectivity for human recombinant glucocorticoid receptor alpha over progesterone receptor
Glucocorticoid receptor [5] = target: T3, Glucocorticoid receptor; experiment: Agonist activity at GR ligand binding domain expressed in human NP1 cells assessed as glucocorticoid response element transactivation by GAL4 luciferase reporter gene assay; type: cell-based
Glucocorticoid receptor [6] = target: T3, Glucocorticoid receptor; experiment: Transrepression activity at GR in IL-1-beta-stimulated human A549 cells assessed as inhibition of NF-kappaB-dependent E-selectin transcription by luciferase reporter gene assay; type: cell-based
[7] = Selectivity for human recombinant glucocorticoid receptor alpha over androgen receptor
[8] = Selectivity for human recombinant glucocorticoid receptor alpha over estrogen receptor alpha

Row | SMILES | Ki (Androgen receptor) | Ki (Progesterone receptor) | Ki (Glucocorticoid receptor [1]) | Ki (Estrogen receptor) | EC50 (Glucocorticoid receptor [2]) | inhibition [3] | fold change (FC) [4] | EC50 (Glucocorticoid receptor [5]) | EC50 (Glucocorticoid receptor [6]) | fold change (FC) [7] | fold change (FC) [8]
1 | CC12CC(C)(C(=O)Nc3nccs3)C(c3ccccc31)c1ccccc12 (stereo in doubt; 17a) | 2900 nM | 31 nM | 1 nM | > 5000 nM | 5.3 nM |  |  | 117 nM | 1.4 nM |  | 
2 | CC12CC(C)(C(=O)Nc3nncs3)C(c3ccccc31)c1ccccc12 (single isomer, unassigned; isomer A) | 9300 nM | 35 nM | 1.3 nM | > 5000 nM | 11.4 nM |  |  | 111 nM | 8.3 nM |  | 

The next lines start with the values.

Row | Ki (Androgen receptor) | Ki (Progesterone receptor) | Ki (Glucocorticoid receptor [1]) | Ki (Estrogen receptor) | EC50 (Glucocorticoid receptor [2]) | inhibition [3] | fold change (FC) [4] | EC50 (Glucocorticoid receptor [5]) | EC50 (Glucocorticoid receptor [6]) | fold change (FC) [7] | fold change (FC) [8] | SMILES
3 | > 10000 nM | > 10000 nM | 4.1 nM | > 5000 nM | 345 nM |  |  |  |  |  |  | Cc1cnc(NC(=O)C2(C)CC3c4ccccc4C2c2ccccc23)s1 (single isomer, unassigned; isomer A) [listing 1 of 2 here]
4 |  |  |  |  |  | 5% | > 2500 |  |  |  |  | Cc1cnc(NC(=O)C2(C)CC3c4ccccc4C2c2ccccc23)s1 (single isomer, unassigned; isomer A) [listing 2 of 2 here]
5 |  |  | 2.9 nM |  | 268 nM |  |  | > 10000 nM | 30.7 nM | > 1000 | > 1000 | CC1(C(=O)Nc2nccs2)CC2c3ccccc3C1c1ccccc12 (configuration not stated)
